Assay results pooled from the literature.
Compare with care: the assays were run in different laboratories.
Matrix: Caco-2

Structure (SMILES) | tested at | time | Papp B→A [×10⁻⁶ cm/s]
C[C@H]1O[C@@H](O[C@H]2[C@@H](O)C[C@H](O[C@H]3[C@@H](O)C[C@H](O[C@H]4CC[C@@]5(C)[C@H](CC[C@@H]6[C@@H]5C[C@@H](O)[C@]5(C)[C@@H](C7=CC(=O)OC7)CC[C@]65O)C4)O[C@@H]3C)O[C@@H]2C)C[C@H](O)[C@@H]1O | 10 µM | 2 h | 13.6
Cc1ccc(N(c2ccc(NC(=O)CN(C)c3ccccc3N3CCCC3=O)cc2)C(C)C)cc1 |  |  | 2.52
CCCCCCOC(=O)NC(=N)c1ccc(NCc2nc3cc(C(=O)N(CCC(=O)OCC)c4ccccn4)ccc3n2C)cc1 | 5 µM | 2 h | 1.1
COc1ccc(-c2coc3cc(O)cc(O)c3c2=O)cc1 | 100 µg/mL | 2 h | 21.2
N#Cc1ccc(C[C@H](NC(=O)c2cc3cc(F)ccc3[nH]2)C(=O)N2CCc3ccccc32)cc1 | 100 µM | 2 h | 386
CC(C)c1nc(N(C)S(C)(=O)=O)nc(-c2ccc(F)cc2)c1/C=C/[C@@H](O)C[C@@H](O)CC(=O)O | 5 µM | 2 h | 14.6
CCCCCOC(=O)Nc1nc(=O)n([C@@H]2O[C@H](C)[C@@H](O)[C@H]2O)cc1F |  | 4 h | 14.3
C[C@@H]1O[C@@H](O[C@H]2[C@H](Oc3cc(O)c4c(c3)O[C@H](c3ccc(O)cc3)CC4=O)O[C@H](CO)[C@@H](O)[C@@H]2O)[C@H](O)[C@H](O)[C@H]1O | 100 µg/mL | 2 h | 8.02
CC[C@]1(O)C[C@@H]2CN(CCc3c([nH]c4ccccc34)[C@@](C(=O)OC)(c3cc4c(cc3OC)N(C)[C@H]3[C@@](O)(C(=O)OC)[C@H](OC(C)=O)[C@]5(CC)C=CCN6CC[C@]43[C@@H]65)C2)C1 | 10 µM | 2 h | 22.9
N#Cc1ccc(C[C@H](Nc2nnc(-c3ccc(F)cc3)o2)C(=O)N2CCc3ccccc32)cc1 | 100 µM | 2 h | 237
O=C(CCc1ccc(O)cc1)c1c(O)cc(O)cc1O[C@@H]1O[C@H](CO)[C@@H](O)[C@H](O)[C@H]1O | 100 µg/mL | 2 h | 5.39
Cc1cc(C)c(CNC(=O)c2cc(Cl)c3c(c2C)O[C@@](C)([C@H]2CC[C@H](N(C)C)CC2)O3)c(=O)[nH]1 | 100 µM |  | 16.3
O=c1cc(-c2ccccc2)oc2cc(O)c(O)c(O)c12 | 100 µg/mL | 2 h | 2.76
N#Cc1ccc(C[C@H](Nc2c(Nc3ccc(Br)cc3)c(=O)c2=O)C(=O)N2CCc3ccccc32)cc1 | 100 µM | 2 h | 249
